The values below come from article PMC7114262 (Antiviral Research, 2005).

Molecules are shown by their SMILES.

Data set [1] is described as follows: Cytotoxicity, tetrazolium dye assay, growing HEL monolayers. In kind it is cell-based. To be noted: human, growing HEL fibroblast monolayers. In a few lines:
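Cytotoxicity in growing HEL fibroblasts: cells not serum-starved, about 10% confluent when compound was added. Viability read by tetrazolium colorimetric dye after 72 h of exposure, as absorbance at 470 nm relative to DMSO-matched control wells. CC50 obtained by linear regression of percent inhibition versus concentration, reported as mean ± standard deviation of quadruplicate experiments.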

A short description of data set [2]: Cytotoxicity, tetrazolium dye assay, static HEL monolayers. In kind it is cell-based, human. Particulars: human, static (confluent, serum-starved) HEL fibroblast monolayers. In a few lines: (§1)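 Confluent HEL fibroblasts serum-starved 48 h, then exposed to a range of compound concentrations without virus or methylcellulose. After 72 h, viability read by tetrazolium colorimetric dye at 470 nm, as a percentage of DMSO-matched control wells. CC50 obtained by linear regression of percent inhibition against concentration, reported as mean ± standard deviation of quadruplicate experiments.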

For data set [3], the system named is HCMV proteins (IE1-72, IE2-86, UL84, UL94). Put plainly: Western blot / immunoprecipitation of HCMV proteins in infected HEL cells. It is filed as cell-based, human cytomegalovirus. (In general: A western blot detects proteins with antibodies after separation by electrophoresis.)
Data set [4] relates to HCMV DNA. Put plainly: HCMV DNA assay. In kind it is cell-based, human cytomegalovirus. The procedure, abridged:
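Confluent HEL cells serum-starved 48 h, then infected with HCMV at 2–5 pfu/cell with or without compound; 50 μM ganciclovir served as control. At 72 hpi, wells were frozen in PBS at −80 °C and thawed. DNA was denatured in NaOH/NaCl, neutralized with Tris pH 7.0, and baked onto nitrocellulose. Serial dilutions were probed 14 h at 42 °C with 32P nick-translated Towne genomic DNA and read by autoradiography; four independent experiments.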

For data set [5], the system named is HCMV tegument protein pp65. Kind of data set: HCMV nuclear translocation, pp65 fluorescence microscopy. In kind it is cell-based, human cytomegalovirus. Particulars: 6 hpi; 20 μM baicalein, 50 μM genistein. In a few lines: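 Confluent HEL fibroblasts on chamber slides, serum-starved overnight and chilled on ice. Ice-cold compound-containing or plain DMEM added 10 min before infection with HCMV at 2–5 pfu/cell ± compound: 1 h at 4 °C, then 1 h at 37 °C. Cells washed and kept 5 h at 37 °C ± compound. Methanol-fixed at −20 °C, stained with anti-pp65 (1:1000), fluorescein secondary (1:500) and DAPI; nuclear pp65 examined at 6 hpi.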

Data set [6] relates to HCMV DNA. Kind of data set: Reversibility of antiviral effect after drug removal. It is filed as cell-based, human cytomegalovirus. To be noted: drug removed at 72 hpi; 20 μM baicalein, 50 μM genistein. In a few lines:
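HEL cells infected with HCMV in presence of compound (20 or 50 μM) for 72 h. Medium then replaced with drug-free medium and replication allowed for a further 72 h. Viral DNA measured at 24 h intervals by 32P-probe dot blot hybridization; experiment reproduced twice.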

The subject of data set [7] is cdk2, cyclin E, p53, and PCNA. Put plainly: Immunoblot of HCMV-induced cell cycle regulatory proteins. It is filed as cell-based, human. Particulars: 24 hpi; 50 μM ganciclovir, 20 μM baicalein, 50 μM genistein. The procedure, abridged:
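Confluent, serum-starved HEL cells given compound (20 or 50 μM final; 50 μM ganciclovir control) from 1 h before and throughout HCMV infection. Harvested at 24 hpi in SDS sample buffer and run on 8–10% SDS-PAGE. Immunoblotted for cdk2, cyclin E, p53 and PCNA (milk block, primary overnight at 4 °C, HRP secondary, ECL). Bands quantified by densitometry of scanned films.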

In the next data set the test system is NF-κB. Kind of data set: EMSA of HCMV-mediated NF-κB activation. It is filed as cell-based, human. Particulars: 24 hpi; 20 μM baicalein, 50 μM genistein.
A further data set has as its system Static HEL fibroblasts. Kind of data set: Cytotoxicity, tetrazolium dye assay, static HEL monolayers. It is filed as cell-based, human. Particulars: 20 μM (5.4 μg/ml) baicalein, 50 μM (13.5 μg/ml) genistein. In a few lines: as §1
In a further data set the target is EGFR (Homo sapiens, UniProt P00533). Kind of data set: HCMV-mediated EGFR tyrosine phosphorylation. In kind it is cell-based. Particulars: shortly after infection; 20 μM baicalein, 50 μM genistein.
EGFR, sequence (P00533 25-1210): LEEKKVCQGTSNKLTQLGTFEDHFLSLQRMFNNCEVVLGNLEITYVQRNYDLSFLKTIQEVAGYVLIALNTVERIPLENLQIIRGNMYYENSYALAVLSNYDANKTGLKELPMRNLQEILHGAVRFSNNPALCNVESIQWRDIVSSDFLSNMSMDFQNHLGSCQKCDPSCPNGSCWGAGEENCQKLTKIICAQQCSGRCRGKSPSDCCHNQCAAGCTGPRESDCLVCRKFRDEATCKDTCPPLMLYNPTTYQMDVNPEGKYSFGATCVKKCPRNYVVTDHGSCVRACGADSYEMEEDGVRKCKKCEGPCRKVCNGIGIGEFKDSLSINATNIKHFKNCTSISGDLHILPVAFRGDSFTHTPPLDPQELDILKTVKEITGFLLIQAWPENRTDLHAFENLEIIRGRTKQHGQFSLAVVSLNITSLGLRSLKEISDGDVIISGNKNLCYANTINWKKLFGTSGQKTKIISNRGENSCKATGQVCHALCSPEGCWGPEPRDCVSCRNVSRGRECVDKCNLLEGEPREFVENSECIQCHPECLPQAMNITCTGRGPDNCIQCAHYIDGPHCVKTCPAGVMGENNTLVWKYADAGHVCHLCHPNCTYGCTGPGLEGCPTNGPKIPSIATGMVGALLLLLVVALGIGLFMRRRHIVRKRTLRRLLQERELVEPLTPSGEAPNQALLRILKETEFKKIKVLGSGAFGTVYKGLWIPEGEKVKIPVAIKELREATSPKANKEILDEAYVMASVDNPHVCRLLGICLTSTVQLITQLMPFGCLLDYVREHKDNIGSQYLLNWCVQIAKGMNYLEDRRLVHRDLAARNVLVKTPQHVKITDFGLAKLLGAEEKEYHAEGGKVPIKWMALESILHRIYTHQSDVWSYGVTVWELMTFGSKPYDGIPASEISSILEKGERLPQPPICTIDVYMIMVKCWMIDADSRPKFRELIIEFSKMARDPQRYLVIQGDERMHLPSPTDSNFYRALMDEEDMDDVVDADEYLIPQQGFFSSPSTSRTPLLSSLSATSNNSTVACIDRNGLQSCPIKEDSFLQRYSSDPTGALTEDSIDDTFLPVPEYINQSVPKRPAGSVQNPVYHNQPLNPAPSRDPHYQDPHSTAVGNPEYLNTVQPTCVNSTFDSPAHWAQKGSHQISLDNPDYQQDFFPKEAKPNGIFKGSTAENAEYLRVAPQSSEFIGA
The subject of another data set is HCMV. To be noted: ≤12 μM genistein, IE1-72 protein levels at 24 hpi; ref Slobbe-van Drunen et al., 1997; cited from earlier work.
The conditions of data set [8]: persons on a high soy diet, estimated; ref Adlercreutz et al., 1993; cited from earlier work.

For orientation: CC50 means the concentration that lowers cell viability or growth by half. Read a low CC50 as harm at low concentration. What is called inhibition is how much of the control response was suppressed.

`O=c1cc(-c2ccc(O)cc2)oc2cc(O)cc(O)c12` [Apigenin]: the CC50 at 72 h in data set [1] and in [2] was more than 100 µM in each case.
With `O=c1cc(-c2ccccc2)oc2cc(O)c(O)c(O)c12` [Baicalein], the “Levels of all three kinetic classes of HCMV proteins” value in [3] (20 μM baicalein, immunoblot 24, 48, 72 hpi) is reported as “reduced to nearly background levels”. Further, the CC50 at 72 h in data set [1] and in data set [2] was more than 100 µM each time. Moreover, the “HCMV DNA level” value in the data set on HCMV DNA [4] (20 μM baicalein, 72 hpi) is “reduced to nearly background levels”. Also, the “Nuclear accumulation of pp65” value in data set [5] is listed as “blocked”. In the data set on HCMV DNA [6], the “Reversibility of antiviral effects” value is recorded as “poorly reversible”. Besides, the “HCMV-mediated increases in steady-state levels of cdk2, cyclin E, p53, and PCNA” value (shortened to “HCMV-mediated increases”) in [7] is given as “inhibited”. Further, the “HCMV induction of NF-κB” value in the data set with NF-κB is given as “absent”. Besides, in the data set on Static HEL fibroblasts, the “Cytotoxicity in cell culture at concentration used for mechanism studies” value is given as “did not display obvious cytotoxicity”. Moreover, the “HCMV-induced EGFR phosphorylation” value at EGFR was “reduced to background levels”.
Turning to `O=C(O)[C@H]1O[C@@H](Oc2cc3oc(-c4ccccc4)cc(=O)c3c(O)c2O)[C@H](O)[C@@H](O)[C@@H]1O` [Baicalin], the CC50 at 72 h in data set [1] and in [2] was more than 400 µM in each case.
`O=c1c(-c2ccc(O)cc2)coc2cc(O)ccc12` [Daidzein]: the half-maximal cytotoxic concentration (CC50) at 72 h in data set [1] and in [2] was more than 200 µM in each case.
On to `O=c1c(O)c(-c2ccccc2)oc2cc(O)cc(O)c12` [Galangin], for which the CC50 at 72 h in [1] and in data set [2] was more than 400 µM in each case.
As to `Nc1nc(O)c2ncn(COC(CO)CO)c2n1` [Ganciclovir], the “HCMV-mediated increases” value in data set [7] was “not affected”.
As to `O=c1c(-c2ccc(O)cc2)coc2cc(O)cc(O)c12` [Genistein], in [3] (50 μM genistein, 24 hpi), the IE1-72 level entry is listed as “slightly lower levels”. In data set [3] (50 μM genistein, 24 hpi), the “Reduction of IE2-86 levels” value was not above 65%. In [3] (50 μM genistein, 48 and 72 hpi respectively), the “UL84 and UL94 protein levels” value is “nearly background levels”. Moreover, in the data set with HCMV, the “Inhibition of HCMV replication” value was “did not inhibit”. The 50% cytotoxic concentration (CC50) at 72 h in data set [1] was 124 ± 52 µM; in [2] it was more than 200 µM. In addition, the inhibition at 50 µM in the data set on HCMV DNA [4] (Human betaherpesvirus 5, read-out: Inhibition of HCMV DNA replication) was approximately 95%. In [8], the Steady-state serum levels was 1 to 5 µM. Also, the “Reversibility of antiviral effects” value in the data set on HCMV DNA [6] is given as “fully”. In data set [7], the “HCMV-mediated increases” value is “inhibited”. Also, in the data set on NF-κB, the “HCMV induction of NF-κB” value is “absent”. For the same compound, the “Cytotoxicity in cell culture at concentration used for mechanism studies” value in the data set on Static HEL fibroblasts is on record as “did not display obvious cytotoxicity”.
In the case of `O=c1cc(-c2ccc(O)c(O)c2)oc2cc(O)cc(O)c12` [Luteolin], the CC50 at 72 h was 62 ± 10 µM in data set [1] and more than 200 µM in [2].
The matching figures for `O=C1C[C@@H](c2ccc(O)cc2)Oc2cc(O)cc(O)c21` [Naringenin]: more than 100 µM and more than 100 µM.
With `O=c1c(O)c(-c2ccc(O)c(O)c2)oc2cc(O)cc(O)c12` [Quercetin], the CC50 at 72 h in data set [1] and in data set [2] was more than 400 µM each time.
